Data as given in ChEMBL document CHEMBL5724801, “EUbOPEN Chemogenomics Library - Multiplex” (2024).
Values joined by “and” are separate entries in the source; they are usually repeats but may differ in a detail not shown here. Equal values may be shown once.

Test system: U2OS
Assay: Multiplex assay against U2OS
Type: toxicity, cell-based
Settings: human
In short: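 Phenotypes for tubulin, mitochondrial mass and membrane permeability are expressed as per cents of healthy-nucleus cells. Cells were stained live at seeding with Hoechst33342, BioTracker Green Microtubule Cytoskeleton Dye, MitoTracker Red and Annexin V Alexa Fluor 680, then imaged after compound addition on a CQ1 microscope at 37°C and 5% CO2. Machine-learning gating in CellPathfinder separated Hoechst high-intensity objects from normal cells, divided normal cells by nuclear state (healthy, pyknosed, fragmented) and divided pyknosed cells into mitotic or apoptotic.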

[1] = 12 h, 1 µM, compound concentration 1 uM
[2] = 12 h, 10 µM, compound concentration 10 uM
[3] = 24 h, 1 µM, compound concentration 1 uM
[4] = 24 h, 10 µM, compound concentration 10 uM
[5] = 48 h, 1 µM, compound concentration 1 uM
[6] = 48 h, 10 µM, compound concentration 10 uM

## CN1[C@@H](CC(=O)c2ccccc2)CCC[C@H]1C[C@H](O)c1ccccc1.Cl [LOBELINE HYDROCHLORIDE]
[1]
  Population Apoptotic (%): 43.24% and 34.78%
  Population Fragmented Nuclei (%): 1.42% and 2.51%
  Population Healthy Nuclei (%): 88.07% and 85.93%
  Population Hoechst High Intensity Objects (%): 0%
  Population Membrane Permeable-Phenotype (%): 0.97% and 2.34%
  Population Mitochondria Different-Phenotype (%): 0% and 6.43%
  Population Mitotic Cells (%): 56.76% and 65.22%
  Population Normal (%): 100%
  Population Pyknosed Nuclei (%): 10.51% and 11.56%
  Population Tubulin-Different-Phenotype (%): 0.65% and 0.58%
  Total Cell Count: 352 and 199
[2]
  Population Apoptotic (%): 42.42% and 20%
  Population Fragmented Nuclei (%): 1.15% and 1.84%
  Population Healthy Nuclei (%): 91.26% and 82.82%
  Population Hoechst High Intensity Objects (%): 0%
  Population Membrane Permeable-Phenotype (%): 1.76% and 8.15%
  Population Mitotic Cells (%): 57.58% and 80%
  Population Normal (%): 100%
  Population Pyknosed Nuclei (%): 7.59% and 15.34%
  Population Tubulin-Different-Phenotype (%): 4.03% and 5.19%
  Total Cell Count: 435 and 163
[3]
  Population Apoptotic (%): 44.64% and 46.88%
  Population Fragmented Nuclei (%): 0.81% and 1.97%
  Population Healthy Nuclei (%): 87.88% and 85.43%
  Population Hoechst High Intensity Objects (%): 0%
  Population Membrane Permeable-Phenotype (%): 0.46% and 2.76%
  Population Mitochondria Different-Phenotype (%): 0% and 6.91%
  Population Mitotic Cells (%): 55.36% and 53.12%
  Population Normal (%): 100%
  Population Pyknosed Nuclei (%): 11.31% and 12.6%
  Population Tubulin-Different-Phenotype (%): 0.69% and 0.92%
  Total Cell Count: 495 and 254
[4]
  Population Apoptotic (%): 28.79% and 39.39%
  Population Fragmented Nuclei (%): 0.84% and 0.51%
  Population Healthy Nuclei (%): 88.01% and 82.74%
  Population Hoechst High Intensity Objects (%): 0%
  Population Membrane Permeable-Phenotype (%): 0.96% and 1.23%
  Population Mitotic Cells (%): 71.21% and 60.61%
  Population Normal (%): 100%
  Population Pyknosed Nuclei (%): 11.15% and 16.75%
  Population Tubulin-Different-Phenotype (%): 2.11% and 2.45%
[5]
  Population Apoptotic (%): 42.67% and 32.61%
  Population Fragmented Nuclei (%): 2.46% and 2.85%
  Population Healthy Nuclei (%): 89.17% and 86.22%
  Population Hoechst High Intensity Objects (%): 0%
  Population Membrane Permeable-Phenotype (%): 0.75% and 0.83%
  Population Mitochondria Different-Phenotype (%): 0.13% and 5.79%
  Population Mitotic Cells (%): 57.33% and 67.39%
  Population Normal (%): 100%
  Population Pyknosed Nuclei (%): 8.37% and 10.93%
  Population Tubulin-Different-Phenotype (%): 1.25% and 0.55%
  Total Cell Count: 896 and 421
[6]
  Population Apoptotic (%): 41.41% and 48.72%
  Population Fragmented Nuclei (%): 1.94% and 1.9%
  Population Healthy Nuclei (%): 88.91% and 85.76%
  Population Hoechst High Intensity Objects (%): 0%
  Population Membrane Permeable-Phenotype (%): 1.66% and 1.85%
  Population Mitochondria Different-Phenotype (%): 0.31% and 8.86%
  Population Mitotic Cells (%): 58.59% and 51.28%
  Population Normal (%): 100%
  Population Pyknosed Nuclei (%): 9.15% and 12.34%
  Population Tubulin-Different-Phenotype (%): 1.77% and 2.21%
